Test results as given in ChEMBL document CHEMBL1828498, “Identification and characterization of a novel integrin-linked kinase inhibitor” (J Med Chem, 2011).
Calls of active or inactive are those of the source. The rule behind the calls is not given here.

Key:
[1] = molecular target: Rapamycin-insensitive companion of mTOR (Homo sapiens) (UniProt Q6R327); experiment: Inhibition of mTORC2 in human PC3 cells assessed as SGK1 phosphorylation by Western blot analysis; type: cell-based; conditions: PC-3
How it was run: (§1)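 Cells exposed 24 h in 5% FBS medium, final DMSO 0.1%; lysed in 1% SDS/10 mM EDTA/50 mM Tris pH 8.1, equal protein on SDS-PAGE, nitrocellulose, primary antibody 1:1000 at 4°C for 2 h, HRP secondary 1:5000, ECL detection; blots representative of three independent experiments.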

PC-3 [2] = experiment: Induction of autophagy in human PC3 cells expressing Atg5 siRNA assessed as LC3-II conversion by Western blot analysis; type: functional, cell-based
How it was run: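 Transient Atg5 siRNA transfection of PC-3 by electroporation, cells used 48 h later, then treated. LC3-II conversion detected by immunoblot: SDS lysis, antibody 1:1000 at 4°C for 2 h, ECL. Representative of three independent experiments.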

SK-BR-3 [3] = experiment: Reduction in HER2 concentration in human SKBR3 cells after 24 hrs by Western blot analysis; type: functional, cell-based
How it was run: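 PC-3 versus stable PC-3/CA-ILK, or SKBR3 versus transient SKBR3/CA-ILK (electroporation, used 48 h after), treated 24 h in 5% FBS medium; immunoblotting with ECL; representative of three experiments.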

PC-3 [4] = experiment: Induction of apoptosis in human PC3 cells assessed as late apoptotic cells at 4 uM by annexin V/PI staining (reference value: 9.8%); type: functional
SK-BR-3 [5] = experiment: Reduction in HER2 mRNA expression in human SKBR3 cells after 24 hrs by RT-PCR analysis; type: functional, cell-based
How it was run: (§2)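 PC-3, PC-3/CA-ILK, SKBR3 and SKBR3/CA-ILK cells treated 24 h in 5% FBS medium; total RNA from 1 × 10^6 cells by Trizol, 1 μg reverse-transcribed, then PCR with gene-specific primers and β-actin reference.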

Mus musculus [6] = experiment: Decrease in phosphorylation of YB-1 in human PC3 cells xenografted nude mouse tumor lysate at 25 mg/kg, po administered for 35 days by Western blot analysis; type: functional, organism-based; set-up: dose 25 mg/kg; conditions: Neoplasm, PC-3
How it was run: (§3)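 Male NCr athymic nude mice, 5–7 weeks, with s.c. PC-3 xenografts (0.5 × 10^6 cells in 50% Matrigel), dosed by oral gavage once daily for 35 days. Vehicle 0.5% methylcellulose, 0.1% Tween 80 in water, 10 μL/g. Tumors snap-frozen at sacrifice; three tumors per group immunoblotted.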

[7] = molecular target: Inhibitor of nuclear factor kappa-B kinase subunit beta (Homo sapiens) (UniProt O14920); experiment: Inhibition of IKK-beta at 5 uM assessed as remaining activity
How it was run: (§4)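 Panel of 20 recombinant kinases, profiled by a commercial vendor.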

PC-3 [8] = experiment: Cytotoxicity against human PC3 cells expressing Atg5 siRNA assessed as cell viability by MTT assay; type: functional, cell-based
How it was run: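 PC-3 cells electroporated with Atg5 siRNA (or control siRNA) and used 48 h after transfection. Treated 24 h in 5% FBS medium, 0.1% DMSO. Viability by MTT, 1 h at 37°C, absorbance 570 nm. Mean ± SD, n = 6.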

[9] = molecular target: T1, 3-phosphoinositide-dependent protein kinase 1 (Homo sapiens) (UniProt O15530); experiment: Inhibition of PDK2 in human MDA-MB-231 cells assessed as Akt Thr-308 dephosphorylation by Western blot analysis; type: functional, cell-based; how it was run: as §1
T1 sequence (whole entry): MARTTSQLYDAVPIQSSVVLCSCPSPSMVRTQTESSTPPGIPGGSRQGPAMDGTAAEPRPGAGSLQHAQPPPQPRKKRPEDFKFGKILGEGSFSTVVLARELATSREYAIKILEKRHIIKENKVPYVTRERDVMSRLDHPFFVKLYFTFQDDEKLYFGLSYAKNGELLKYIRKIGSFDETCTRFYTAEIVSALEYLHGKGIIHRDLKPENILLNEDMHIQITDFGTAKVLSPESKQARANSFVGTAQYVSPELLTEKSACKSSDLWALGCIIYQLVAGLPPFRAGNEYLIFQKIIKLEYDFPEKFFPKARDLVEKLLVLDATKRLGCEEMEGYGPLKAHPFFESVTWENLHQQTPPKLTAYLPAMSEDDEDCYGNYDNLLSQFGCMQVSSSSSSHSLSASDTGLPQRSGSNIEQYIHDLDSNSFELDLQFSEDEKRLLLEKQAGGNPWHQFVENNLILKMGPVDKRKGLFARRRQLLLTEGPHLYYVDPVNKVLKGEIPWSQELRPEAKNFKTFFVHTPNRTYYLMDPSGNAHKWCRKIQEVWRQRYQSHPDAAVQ

Mus musculus [10] = experiment: Decrease in phosphorylation of MLC in human PC3 cells xenografted nude mouse tumor lysate at 25 mg/kg, po administered for 35 days by Western blot analysis; type: functional, organism-based; set-up: dose 25 mg/kg; conditions: Neoplasm, PC-3; how it was run: as §3
PC-3 [11] = experiment: Induction of autophagy in human PC3 cells assessed as LC3-II conversion by Western blot analysis; type: functional, cell-based
How it was run: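 PC-3 cells treated 24 h in 5% FBS medium. Lysed in 1% SDS/10 mM EDTA/50 mM Tris pH 8.1, equal protein on SDS-PAGE, primary antibody 1:1000 at 4°C for 2 h, HRP secondary, ECL detection. Read-outs PARP cleavage and LC3-II conversion; blots representative of three experiments.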

SK-BR-3 [12] = experiment: Reduction in YB-1 mRNA expression in human SKBR3 cells expressing constitutively active ILK after 24 hrs by RT-PCR analysis; type: functional, cell-based; how it was run: as §2
Mus musculus [13] = experiment: Decrease in phosphorylation of HER2 in human PC3 cells xenografted nude mouse tumor lysate at 25 mg/kg, po administered for 35 days by Western blot analysis; type: functional, organism-based; set-up: dose 25 mg/kg; conditions: Neoplasm, PC-3; how it was run: as §3
[14] = molecular target: T2, Scaffold protein ILK (Homo sapiens) (UniProt Q13418); experiment: Inhibition of ILK in human PC3 cells assessed as decrease in phosphorylated JNK concentration by Western blot analysis; type: cell-based; conditions: PC-3
T2 sequence (whole entry): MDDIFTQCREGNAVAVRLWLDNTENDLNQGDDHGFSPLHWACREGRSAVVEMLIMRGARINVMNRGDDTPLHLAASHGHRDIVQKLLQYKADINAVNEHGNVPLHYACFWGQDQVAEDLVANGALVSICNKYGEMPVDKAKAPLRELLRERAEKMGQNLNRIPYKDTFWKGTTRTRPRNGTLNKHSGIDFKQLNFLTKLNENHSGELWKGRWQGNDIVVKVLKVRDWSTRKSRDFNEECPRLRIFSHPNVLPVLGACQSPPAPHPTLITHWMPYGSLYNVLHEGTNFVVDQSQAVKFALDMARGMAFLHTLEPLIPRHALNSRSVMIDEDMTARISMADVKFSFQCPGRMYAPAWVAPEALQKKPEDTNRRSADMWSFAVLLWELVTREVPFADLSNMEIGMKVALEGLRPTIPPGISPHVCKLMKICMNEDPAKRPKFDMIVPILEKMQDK
How it was run: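 PC-3 cells exposed to graded concentrations for 24 h in 5% FBS medium. Immunoblotting for phospho-Tyr397-FAK, ERK1/2, p38 and JNK. Lysis in 1% SDS buffer, primary antibody 1:1000 at 4°C for 2 h, ECL. Three independent experiments.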

[15] = molecular target: RAC-alpha serine/threonine-protein kinase (Homo sapiens) (UniProt P31749); experiment: Inhibition of Akt at 5 uM assessed as remaining activity; how it was run: as §4
SK-BR-3 [16] = experiment: Reduction in YB-1 mRNA expression in human SKBR3 cells after 24 hrs by RT-PCR analysis; type: functional, cell-based; how it was run: as §2

Chain of RAC-alpha serine/threonine-protein kinase (Homo sapiens) (P31749 whole entry): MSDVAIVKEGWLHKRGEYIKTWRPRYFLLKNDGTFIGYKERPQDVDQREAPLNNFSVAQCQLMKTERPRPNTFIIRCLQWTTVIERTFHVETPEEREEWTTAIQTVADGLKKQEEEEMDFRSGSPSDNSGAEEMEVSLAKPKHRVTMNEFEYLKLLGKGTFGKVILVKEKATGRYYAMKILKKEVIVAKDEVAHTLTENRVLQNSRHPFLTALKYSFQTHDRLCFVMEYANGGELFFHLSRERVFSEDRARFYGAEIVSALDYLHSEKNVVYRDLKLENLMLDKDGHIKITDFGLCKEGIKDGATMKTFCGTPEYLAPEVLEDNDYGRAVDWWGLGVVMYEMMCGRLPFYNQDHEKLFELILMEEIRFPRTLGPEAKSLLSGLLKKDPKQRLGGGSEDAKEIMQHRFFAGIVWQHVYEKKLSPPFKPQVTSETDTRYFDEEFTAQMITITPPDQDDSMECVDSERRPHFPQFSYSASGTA
Chain of Rapamycin-insensitive companion of mTOR (Homo sapiens) (Q6R327 whole entry): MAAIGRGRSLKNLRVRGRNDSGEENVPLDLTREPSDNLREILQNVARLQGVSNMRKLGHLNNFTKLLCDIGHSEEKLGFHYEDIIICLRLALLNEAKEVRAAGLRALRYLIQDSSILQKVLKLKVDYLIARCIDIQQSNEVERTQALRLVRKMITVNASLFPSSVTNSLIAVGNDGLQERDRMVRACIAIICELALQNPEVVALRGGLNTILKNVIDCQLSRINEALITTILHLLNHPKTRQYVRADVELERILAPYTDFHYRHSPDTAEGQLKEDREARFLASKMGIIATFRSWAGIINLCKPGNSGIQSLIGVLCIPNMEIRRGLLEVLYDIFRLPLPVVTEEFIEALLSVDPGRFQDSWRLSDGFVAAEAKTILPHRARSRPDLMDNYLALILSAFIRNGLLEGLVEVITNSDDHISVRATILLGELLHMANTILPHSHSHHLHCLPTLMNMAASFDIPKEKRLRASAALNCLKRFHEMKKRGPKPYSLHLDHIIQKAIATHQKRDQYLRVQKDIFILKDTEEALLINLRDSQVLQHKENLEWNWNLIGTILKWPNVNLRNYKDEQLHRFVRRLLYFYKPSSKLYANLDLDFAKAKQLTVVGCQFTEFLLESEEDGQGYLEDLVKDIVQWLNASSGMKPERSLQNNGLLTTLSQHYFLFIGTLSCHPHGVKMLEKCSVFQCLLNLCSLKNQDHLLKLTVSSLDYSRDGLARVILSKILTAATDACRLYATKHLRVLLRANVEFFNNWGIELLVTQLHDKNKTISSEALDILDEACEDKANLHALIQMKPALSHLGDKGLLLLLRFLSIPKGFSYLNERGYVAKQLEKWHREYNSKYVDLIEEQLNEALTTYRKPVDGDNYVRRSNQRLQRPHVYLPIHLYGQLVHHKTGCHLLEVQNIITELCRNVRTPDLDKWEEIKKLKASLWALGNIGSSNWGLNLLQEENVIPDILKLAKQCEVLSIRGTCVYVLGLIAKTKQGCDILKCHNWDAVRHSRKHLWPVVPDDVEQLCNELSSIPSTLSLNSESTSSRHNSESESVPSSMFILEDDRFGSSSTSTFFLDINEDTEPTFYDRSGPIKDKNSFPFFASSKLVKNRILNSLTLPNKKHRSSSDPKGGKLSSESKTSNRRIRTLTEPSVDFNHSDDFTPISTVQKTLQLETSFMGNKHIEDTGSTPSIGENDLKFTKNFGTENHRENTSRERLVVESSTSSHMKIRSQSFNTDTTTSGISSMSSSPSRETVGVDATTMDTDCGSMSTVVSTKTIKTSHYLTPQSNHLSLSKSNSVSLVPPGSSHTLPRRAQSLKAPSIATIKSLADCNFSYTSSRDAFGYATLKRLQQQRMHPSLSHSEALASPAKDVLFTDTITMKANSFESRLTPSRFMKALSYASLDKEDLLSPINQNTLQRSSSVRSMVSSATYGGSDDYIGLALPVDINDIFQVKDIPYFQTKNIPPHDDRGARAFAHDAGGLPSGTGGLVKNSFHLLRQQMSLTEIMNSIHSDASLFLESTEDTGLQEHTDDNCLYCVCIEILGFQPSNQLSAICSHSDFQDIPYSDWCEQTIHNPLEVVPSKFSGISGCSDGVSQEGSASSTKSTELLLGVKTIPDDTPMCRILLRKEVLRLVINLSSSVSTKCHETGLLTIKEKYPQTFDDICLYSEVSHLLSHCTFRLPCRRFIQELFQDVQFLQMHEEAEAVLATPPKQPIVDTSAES
Chain of Inhibitor of nuclear factor kappa-B kinase subunit beta (Homo sapiens) (O14920 whole entry): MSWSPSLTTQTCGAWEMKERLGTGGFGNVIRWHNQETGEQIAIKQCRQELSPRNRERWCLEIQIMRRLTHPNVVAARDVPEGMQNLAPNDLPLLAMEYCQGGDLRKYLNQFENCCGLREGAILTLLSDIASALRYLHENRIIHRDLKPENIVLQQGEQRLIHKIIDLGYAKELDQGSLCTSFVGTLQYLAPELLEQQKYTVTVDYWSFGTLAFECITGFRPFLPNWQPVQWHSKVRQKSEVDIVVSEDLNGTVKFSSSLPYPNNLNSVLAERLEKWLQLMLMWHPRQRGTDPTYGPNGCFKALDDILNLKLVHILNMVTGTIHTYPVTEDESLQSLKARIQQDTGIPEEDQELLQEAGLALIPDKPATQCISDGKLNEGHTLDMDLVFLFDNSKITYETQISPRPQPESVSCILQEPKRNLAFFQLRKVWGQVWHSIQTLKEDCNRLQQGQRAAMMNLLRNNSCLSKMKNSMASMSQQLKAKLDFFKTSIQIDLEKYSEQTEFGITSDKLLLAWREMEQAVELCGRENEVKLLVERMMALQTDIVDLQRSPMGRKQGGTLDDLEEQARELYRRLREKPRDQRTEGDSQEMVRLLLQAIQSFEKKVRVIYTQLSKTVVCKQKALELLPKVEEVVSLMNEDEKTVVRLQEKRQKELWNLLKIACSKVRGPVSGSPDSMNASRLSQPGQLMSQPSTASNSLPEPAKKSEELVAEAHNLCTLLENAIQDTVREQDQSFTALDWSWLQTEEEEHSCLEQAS

## CNC(=O)CCc1cc(-c2ccc(-c3ccc(C(F)(F)F)cc3)cc2)n(-c2ccc(N3CCNCC3)cc2)n1
[1]
  inhibition: inactive
PC-3 [2]
  Activity: inactive
SK-BR-3 [3]
  Activity: Dose-dependent effect
PC-3 [4]
  Activity: 19.1%
SK-BR-3 [5]
  Activity: Dose-dependent effect
Mus musculus [6]
  Activity: Active
[7]
  Activity: 102%
PC-3 [8]
  Activity: inactive
[9]
  inhibition: inactive
Mus musculus [10]
  Activity: Active
PC-3 [11]
  Activity: Dose-dependent effect
SK-BR-3 [12]
  Activity: inactive
Mus musculus [13]
  Activity: Active
[14]
  inhibition: inactive
[15]
  Activity: 88%
SK-BR-3 [16]
  Activity: Dose-dependent effect
